The values that follow come from ChEMBL document CHEMBL2203163, “Bromine- and chlorine-containing aeruginosins from Microcystis aeruginosa bloom material collected in Kibbutz Geva, Israel” (J Nat Prod, 2012).

Assay [1] in a line: Inhibition of trypsin. The gist of the method: (§1)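 Protease-inhibition assay read on a microplate (ELISA-type) reader. Activity is reported as IC50.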
Assay [2] in a line: Inhibition of thrombin. An outline of the steps: as §1

Consider `CC(C)C[C@@H](NC(=O)[C@H](O)Cc1cc(Cl)c(O)c(Cl)c1)C(=O)N1[C@H](C(=O)NCCCCNC(=N)N)C[C@@H]2CC[C@@H](O)C[C@@H]21`, for which the IC50 in assay [1] was 8.5 µM; in assay [2], more than 45.5 µM.

With `CC[C@H](C)[C@@H](NC(=O)[C@H](O)Cc1cc(Br)c(O)c(Br)c1)C(=O)N1[C@H](C(=O)NCCCCNC(=N)N)C[C@@H]2CC[C@@H](OS(=O)(=O)O)C[C@@H]21` (relative stereo), the values for the half-inhibitory concentration (IC50) in assay [1] and in assay [2] were 18.2 µM and more than 45.5 µM, respectively.

For `CC[C@H](C)[C@@H](NC(=O)[C@H](O)Cc1cc(Cl)c(O)c(Br)c1)C(=O)N1[C@H](C(=O)NCCCCNC(=N)N)C[C@@H]2CC[C@@H](O)C[C@@H]21` (relative stereo), the concentration for half-maximal inhibition (IC50) in assay [1] amounted to 3.2 µM; in assay [2], 12.8 µM.

As for `CC[C@H](C)[C@@H](NC(=O)[C@H](O)Cc1cc(Cl)c(O)c(Br)c1)C(=O)N1[C@H](C(=O)NCCCCNC(=N)N)C[C@@H]2CC[C@@H](OS(=O)(=O)O)C[C@@H]21` (relative stereo), the concentration for half-maximal inhibition (IC50) was 12.2 µM in assay [1] and more than 45.5 µM in assay [2].

Regarding `CC[C@H](C)[C@@H](NC(=O)[C@H](O)Cc1cc(Br)c(O)c(Br)c1)C(=O)N1[C@H](C(=O)NCCCCNC(=N)N)C[C@@H]2CC[C@@H](O)C[C@@H]21` (relative stereo), the IC50 in assay [1] was 2.3 µM; in assay [2], 12.9 µM.
